Measured values from ChEMBL document CHEMBL1649147, “Antistaphylococcal activity of dihydrophthalazine antifolates, a family of novel antibacterial drugs” (2009).
Values after ≈ are worked out from the molar mass of the structure shown.

Tests used:
[1] = tested on: Staphylococcus epidermidis; assay: Antibacterial activity against coagulase-negative Staphylococcus epidermidis 345 after 33 passages by agar dilution method; assay type: functional
How it was run: (§1)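 Serial passage under drug. Inoculum was ~1 × 10^6 CFU/ml from overnight MHA growth, in 1 ml MHB at 35°C for 24 h. Drug ranged from 4 log2 steps above to 3 log2 steps below the MIC. […] MIC change is given as log2 steps.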

Staphylococcus aureus [2] = assay: Antibacterial activity against methicillin-susceptible, vancomycin-intermediate Staphylococcus aureus 505 by broth macrodilution method; assay type: functional
[3] = tested on: Staphylococcus epidermidis; assay: Antibacterial activity against methicillin-resistant coagulase-negative Staphylococcus epidermidis 225 by broth macrodilution method; assay type: functional
[4] = tested on: Staphylococcus epidermidis; assay: Antibacterial activity against methicillin-susceptible coagulase-negative Staphylococcus epidermidis 057 by broth macrodilution method; assay type: functional
[5] = tested on: Staphylococcus epidermidis; assay: Antibacterial activity against methicillin-resistant coagulase-negative Staphylococcus epidermidis 197 by broth macrodilution method; assay type: functional
[6] = tested on: coagulase-negative staphylococci; assay: Antibacterial activity against Tmp-susceptible coagulase-negative staphylococci by agar dilution method
[7] = tested on: Staphylococcus epidermidis; assay: Antibacterial activity against coagulase-negative Staphylococcus epidermidis 051 after 38 passages by agar dilution method; assay type: functional; how it was run: as §1
Staphylococcus aureus [8] = assay: Antibacterial activity against Staphylococcus aureus 145
[9] = tested on: Staphylococcus epidermidis; assay: Antibacterial activity against coagulase-negative Staphylococcus epidermidis 225 assessed as change in MIC by agar dilution method after serial passages in presence of antibiotic relative to control; assay type: functional; how it was run: as §1
[10] = tested on: Staphylococcus epidermidis; assay: Antibacterial activity against methicillin-resistant, vancomycin-intermediate coagulase-negative Staphylococcus epidermidis 225 after 38 passages by agar dilution method; assay type: functional
How it was run: (§2)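 Daily serial passage for up to 50 days at 35°C for 24 h in 1 ml MHB. […] Each transfer used 10 µl from the tube nearest the MIC (1–2 dilutions below) with the same turbidity as the drug-free control. […] MICs were measured by agar dilution, with changes given as log2 steps.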

[11] = tested on: coagulase-negative staphylococci; assay: Antibacterial activity against methicillin-susceptible coagulase-negative staphylococci by agar dilution method
[12] = tested on: Staphylococcus epidermidis; assay: Antibacterial activity against coagulase-negative Staphylococcus epidermidis 345 by agar dilution method; assay type: functional
How it was run: (§3)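 MICs by agar dilution on Mueller-Hinton agar following CLSI guidelines. S. aureus ATCC 29213 and E. faecalis ATCC 29212 were run as quality controls with each set, and test-strain MICs were kept only if control MICs fell within acceptable ranges.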

[13] = tested on: Staphylococcus epidermidis; assay: Antibacterial activity against methicillin-resistant coagulase-negative Staphylococcus epidermidis 197 after 50 passages by agar dilution method; assay type: functional
How it was run: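 Daily serial passage for up to 50 days at 35°C for 24 h in 1 ml MHB. Each transfer used 10 µl from the tube nearest the MIC (1–2 dilutions below) with the same turbidity as the drug-free control. MICs were measured by agar dilution, with changes given as log2 steps.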

Staphylococcus aureus [14] = assay: Antibacterial activity against Staphylococcus aureus 145 after 47 passages by agar dilution method; assay type: functional; how it was run: as §1
[15] = tested on: Staphylococcus epidermidis; assay: Antibacterial activity against coagulase-negative Staphylococcus epidermidis 057 after 15 passages by agar dilution method; assay type: functional; how it was run: as §1
[16] = tested on: Staphylococcus epidermidis; assay: Antibacterial activity against coagulase-negative Staphylococcus epidermidis 345 assessed as change in MIC by agar dilution method after serial passages in the absence of antibiotic relative to control; assay type: functional
How it was run: (§4)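 After drug-selective serial passage, selected clones were passaged 10 times in antibiotic-free MHB. MICs were then redetermined, and the change is expressed as log2 dilution steps.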

Staphylococcus aureus [17] = assay: Antibacterial activity against methicillin-resistant and vancomycin-resistant Staphylococcus aureus VRS1 by agar dilution method; assay type: functional
How it was run: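 Agar dilution on Mueller-Hinton agar per CLSI guidelines. S. aureus ATCC 29213 and E. faecalis ATCC 29212 were run with each set, and test MICs were accepted only when the control strains fell within acceptable ranges.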

[18] = tested on: Staphylococcus epidermidis; assay: Antibacterial activity against coagulase-negative Staphylococcus epidermidis 057 assessed as change in MIC by agar dilution method after serial passages in the absence of antibiotic relative to control; assay type: functional; how it was run: as §4
[19] = tested on: Staphylococcus epidermidis; assay: Antibacterial activity against methicillin-resistant, Linezolid non-susceptible coagulase-negative Staphylococcus epidermidis 345 by agar dilution method; assay type: functional
[20] = tested on: Staphylococcus epidermidis; assay: Antibacterial activity against methicillin-susceptible coagulase-negative Staphylococcus epidermidis 051 after 38 passages by agar dilution method; assay type: functional; how it was run: as §2
Staphylococcus aureus [21] = assay: Antibacterial activity against methicillin-resistant Staphylococcus aureus ATCC 43300 by broth macrodilution method; assay type: functional; conditions: ATCC43300
[22] = tested on: coagulase-negative staphylococci; assay: Antibacterial activity against methicillin-resistant coagulase-negative staphylococci by agar dilution method
Staphylococcus aureus [23] = assay: Antibacterial activity against vancomycin-resistant Staphylococcus aureus VRS1 after 20 passages by agar dilution method; assay type: functional; how it was run: as §2
[24] = tested on: Staphylococcus epidermidis; assay: Antibacterial activity against coagulase-negative Staphylococcus epidermidis 225 assessed as change in MIC by agar dilution method after serial passages in the absence of antibiotic relative to control; assay type: functional; how it was run: as §4
Staphylococcus aureus [25] = assay: Antibacterial activity against methicillin-resistant Staphylococcus aureus 145 after 47 passages by agar dilution method; assay type: functional; how it was run: as §1
[26] = tested on: Staphylococcus epidermidis; assay: Antibacterial activity against coagulase-negative Staphylococcus epidermidis 225 by agar dilution method; assay type: functional; how it was run: as §3
Staphylococcus aureus [27] = assay: Antibacterial activity against Staphylococcus aureus 505 assessed as change in MIC by agar dilution method after serial passages in presence of antibiotic relative to control; assay type: functional; how it was run: as §1

For COc1cc(Cc2cnc(N)nc2N)cc(/C=C/C(=O)N2N=Cc3ccccc3C2c2cnc(N(C)C)nc2)c1OC (centres undefined), the MIC [1] was > 128 µg/mL, the MIC (Staphylococcus aureus [2]) was 0.03 µg/mL (≈ 0.053 µM) and the MIC [3] was 0.125 µg/mL (≈ 0.221 µM). For the same compound, the MIC [4] was 4 µg/mL (≈ 7.07 µM), the MIC [5] was 0.03 µg/mL (≈ 0.053 µM) and the MIC50 [6] was 0.016 µg/mL (≈ 0.0283 µM). For the same compound, the MIC90 [6] was 0.03 µg/mL (≈ 0.053 µM), the MIC [7] was > 128 µg/mL and the MIC (Staphylococcus aureus [8]) was 0.25 µg/mL (≈ 0.442 µM). The “fold change (FC)” value [9] was 10, the MIC [10] was > 128 µg/mL and the MIC90 [11] was 0.03 µg/mL (≈ 0.053 µM). For the same compound, the MIC [12] was 0.06 µg/mL (≈ 0.106 µM), the MIC [13] was 0.125 µg/mL (≈ 0.221 µM) and the MIC (Staphylococcus aureus [14]) was > 128 µg/mL. For the same compound, the MIC [15] was > 128 µg/mL, the “fold change (FC)” value [16] was -7 and the MIC (Staphylococcus aureus [17]) was 0.25 µg/mL (≈ 0.442 µM). The “fold change (FC)” value [18] was -1, the MIC [19] was 0.06 µg/mL (≈ 0.106 µM) and the MIC [20] was > 128 µg/mL. The MIC (Staphylococcus aureus [21]) was 0.03 µg/mL (≈ 0.053 µM), the MIC50 [22] was 0.06 µg/mL (≈ 0.106 µM) and the MIC90 [22] was 0.5 µg/mL (≈ 0.884 µM). For the same compound, the MIC (Staphylococcus aureus [23]) was > 128 µg/mL, the “fold change (FC)” value [24] was -7 and the MIC (Staphylococcus aureus [25]) was > 128 µg/mL. The MIC [26] was 0.25 µg/mL (≈ 0.442 µM) and the “fold change (FC)” value (Staphylococcus aureus [27]) was 8.
